Source: the M2OR odorant receptor database

Experiments:
Settings in all cases: stereoisomer not certain
O10Q1 Q10R E12D = test system: O10Q1 Q10R E12D
In short: (§1)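 Whether a receptor–molecule pair is responsive (active) rests on the original authors' judgment that its measured signal was statistically different from baseline. Pairs without that judgment are non-responsive (inactive). Sources used varied assay methods, commonly transient luciferase assays in mammalian cell lines.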

O10R2 I170L = test system: O10R2 I170L
In short: as §1

O10T2 I137M = test system: O10T2 I137M
In short: as §1

O10V1 Q123R = test system: O10V1 Q123R
In short: as §1

O10X1 N4T R181S = test system: O10X1 N4T R181S
In short: as §1

O11G2 F3I I99N V116I = test system: O11G2 F3I I99N V116I
In short: as §1

O11H1 M240V = test system: O11H1 M240V
In short: as §1

O11H6 I107T = test system: O11H6 I107T
In short: as §1

O11HC C156Y V240M = test system: O11HC C156Y V240M
In short: as §1

O12D2 S104F = test system: O12D2 S104F
In short: as §1

Measured: odorant receptor agonist call;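 also: active if original authors judged signal statistically different from baseline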

Sequence of O10V1 Q123R (as listed by the source, stated change not applied): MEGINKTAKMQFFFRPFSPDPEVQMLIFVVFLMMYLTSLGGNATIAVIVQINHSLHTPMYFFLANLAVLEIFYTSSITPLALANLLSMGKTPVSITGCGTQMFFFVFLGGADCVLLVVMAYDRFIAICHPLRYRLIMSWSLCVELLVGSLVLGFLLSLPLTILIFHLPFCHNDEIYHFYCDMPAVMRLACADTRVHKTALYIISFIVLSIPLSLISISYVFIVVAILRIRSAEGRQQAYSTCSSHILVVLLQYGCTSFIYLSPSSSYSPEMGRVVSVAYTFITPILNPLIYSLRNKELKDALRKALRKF
Sequence of O12D2 S104F (as listed by the source, stated change not applied): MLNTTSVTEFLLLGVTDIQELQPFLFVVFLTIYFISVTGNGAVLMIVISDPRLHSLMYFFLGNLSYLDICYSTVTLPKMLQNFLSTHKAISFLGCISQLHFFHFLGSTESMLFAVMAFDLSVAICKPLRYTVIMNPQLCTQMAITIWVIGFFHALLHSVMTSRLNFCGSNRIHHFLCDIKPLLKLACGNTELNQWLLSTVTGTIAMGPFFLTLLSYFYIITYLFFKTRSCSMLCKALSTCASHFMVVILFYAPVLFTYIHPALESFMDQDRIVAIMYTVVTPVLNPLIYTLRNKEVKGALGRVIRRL
Sequence of O10R2 I170L (as listed by the source, stated change not applied): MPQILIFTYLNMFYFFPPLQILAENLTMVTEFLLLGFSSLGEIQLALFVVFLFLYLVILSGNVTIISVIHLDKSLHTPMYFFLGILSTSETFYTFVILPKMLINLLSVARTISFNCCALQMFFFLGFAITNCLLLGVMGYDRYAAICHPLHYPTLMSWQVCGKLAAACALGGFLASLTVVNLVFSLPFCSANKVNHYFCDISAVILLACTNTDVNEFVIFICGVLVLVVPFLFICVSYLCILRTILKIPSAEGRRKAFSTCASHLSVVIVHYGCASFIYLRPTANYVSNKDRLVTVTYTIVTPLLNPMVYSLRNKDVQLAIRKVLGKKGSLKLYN
Sequence of O10T2 I137M (as listed by the source, stated change not applied): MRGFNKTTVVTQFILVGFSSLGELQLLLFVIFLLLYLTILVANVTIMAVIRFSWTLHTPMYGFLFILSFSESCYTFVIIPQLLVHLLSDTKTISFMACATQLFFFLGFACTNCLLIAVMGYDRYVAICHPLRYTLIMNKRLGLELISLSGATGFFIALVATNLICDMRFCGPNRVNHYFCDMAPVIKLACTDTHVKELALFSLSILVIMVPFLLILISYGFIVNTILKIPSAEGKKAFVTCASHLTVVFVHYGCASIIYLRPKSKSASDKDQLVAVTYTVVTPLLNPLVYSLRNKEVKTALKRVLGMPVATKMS
Sequence of O11H1 M240V (as listed by the source, stated change not applied): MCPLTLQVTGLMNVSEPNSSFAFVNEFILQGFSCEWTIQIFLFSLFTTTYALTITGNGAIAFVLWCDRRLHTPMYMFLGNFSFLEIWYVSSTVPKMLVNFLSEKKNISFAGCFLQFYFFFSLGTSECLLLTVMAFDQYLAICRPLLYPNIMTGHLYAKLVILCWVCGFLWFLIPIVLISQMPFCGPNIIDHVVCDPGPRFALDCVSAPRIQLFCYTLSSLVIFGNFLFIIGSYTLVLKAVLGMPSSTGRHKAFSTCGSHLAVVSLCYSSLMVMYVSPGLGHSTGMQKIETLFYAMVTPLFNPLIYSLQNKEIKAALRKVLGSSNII
Sequence of O11H6 I107T (as listed by the source, stated change not applied): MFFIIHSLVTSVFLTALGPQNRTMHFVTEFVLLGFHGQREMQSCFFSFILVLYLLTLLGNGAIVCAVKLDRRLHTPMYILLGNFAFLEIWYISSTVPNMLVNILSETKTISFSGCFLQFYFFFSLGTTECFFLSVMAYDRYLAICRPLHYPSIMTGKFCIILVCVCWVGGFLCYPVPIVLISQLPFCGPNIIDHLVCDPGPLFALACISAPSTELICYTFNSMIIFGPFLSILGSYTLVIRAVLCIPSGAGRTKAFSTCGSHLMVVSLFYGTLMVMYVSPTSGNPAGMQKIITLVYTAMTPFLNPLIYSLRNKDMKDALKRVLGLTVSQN

C=CCOC(=O)Cc1ccccc1
inactive: O10Q1 Q10R E12D | O10R2 I170L | O10T2 I137M | O10V1 Q123R | O10X1 N4T R181S | O11G2 F3I I99N V116I | O11H1 M240V | O11H6 I107T | O11HC C156Y V240M | O12D2 S104F
